# pIC50: −log10 of the molar value.
# Tests used:
# [1] = biological target: Prostaglandin G/H synthase 1 (Homo sapiens, UniProt P23219); test: Inhibition of COX1 (unknown origin) using arachidonic acid as substrate pretreated for 10 mins followed by substrate addition and measured after 2 mins by ELISA; assay type: ADME
# [2] = biological target: T1, Prostaglandin G/H synthase 2 (Homo sapiens, UniProt P35354); test: Inhibition of COX2 (unknown origin) using arachidonic acid as substrate pretreated for 10 mins followed by substrate addition and measured after 2 mins by ELISA
# T1 sequence (P35354 whole entry): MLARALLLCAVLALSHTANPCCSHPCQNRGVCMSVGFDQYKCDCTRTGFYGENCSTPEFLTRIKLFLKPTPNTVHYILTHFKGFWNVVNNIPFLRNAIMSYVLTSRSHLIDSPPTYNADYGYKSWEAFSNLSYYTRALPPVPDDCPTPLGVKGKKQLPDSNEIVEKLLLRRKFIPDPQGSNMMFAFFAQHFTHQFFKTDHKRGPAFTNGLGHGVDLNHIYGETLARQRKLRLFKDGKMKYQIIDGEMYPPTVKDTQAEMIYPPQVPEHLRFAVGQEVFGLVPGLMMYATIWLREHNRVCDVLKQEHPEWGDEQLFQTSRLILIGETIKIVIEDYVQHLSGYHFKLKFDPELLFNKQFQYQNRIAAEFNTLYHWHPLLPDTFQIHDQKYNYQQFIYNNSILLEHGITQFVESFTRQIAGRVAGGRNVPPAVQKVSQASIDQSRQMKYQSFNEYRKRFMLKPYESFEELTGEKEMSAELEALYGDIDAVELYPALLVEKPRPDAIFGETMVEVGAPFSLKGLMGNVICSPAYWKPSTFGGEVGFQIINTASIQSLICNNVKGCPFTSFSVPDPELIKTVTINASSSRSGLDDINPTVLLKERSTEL
# Homo sapiens = species: Homo sapiens; test: Selectivity index, ratio of IC50 for COX1 (unknown origin) to ratio of IC50 for COX2 (unknown origin)
# How it was run: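 Enzyme ELISA kit: COX-1 or COX-2 preincubated with compound at 0, 1, 10 or 100 μM for 10 min at 37 °C in 0.1 M Tris-HCl pH 8.0, 5 mM EDTA, 2 mM phenol, 1 μM heme. Started with 100 μM arachidonic acid for 2 min at 37 °C, stopped with 1 M HCl. PGH₂ reduced by stannous chloride; PGF2α read by enzyme immunoassay at 450 nm. Index taken as the ratio of the COX IC50 values.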
# MCF7 = test: Antiproliferative activity against human MCF7 cells after 48 hrs by MTT assay; assay type: functional, cell-based; details: MCF7, 48 h
# B16-F10 = test: Antiproliferative activity against mouse B16F10 cells after 48 hrs by MTT assay; assay type: functional, cell-based; details: B16-F10, 48 h
# How it was run: (§1)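 Cells kept in DMEM with 10% FBS, penicillin/streptomycin, 37 °C, 5% CO₂. Seeded at 5 × 10⁴ cells/well and allowed to adhere 12 h. Exposed to 0, 0.1, 1, 10 and 100 μM (final) for 48 h. Viability read by MTT reduction at OD 570 nm with 630 nm reference. IC50 reported as mean ± SD of three independent experiments.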
# A549 = test: Antiproliferative activity against human A549 cells after 48 hrs by MTT assay; assay type: functional, cell-based; details: A549, 48 h; how it was run: as §1
# HeLa = test: Antiproliferative activity against human HeLa cells after 48 hrs by MTT assay; assay type: functional, cell-based
# HEK-293T = test: Cytotoxicity against human 293T cells after 48 hrs by MTT assay; assay type: cell-based
# Chain of Prostaglandin G/H synthase 1 (P23219 whole entry): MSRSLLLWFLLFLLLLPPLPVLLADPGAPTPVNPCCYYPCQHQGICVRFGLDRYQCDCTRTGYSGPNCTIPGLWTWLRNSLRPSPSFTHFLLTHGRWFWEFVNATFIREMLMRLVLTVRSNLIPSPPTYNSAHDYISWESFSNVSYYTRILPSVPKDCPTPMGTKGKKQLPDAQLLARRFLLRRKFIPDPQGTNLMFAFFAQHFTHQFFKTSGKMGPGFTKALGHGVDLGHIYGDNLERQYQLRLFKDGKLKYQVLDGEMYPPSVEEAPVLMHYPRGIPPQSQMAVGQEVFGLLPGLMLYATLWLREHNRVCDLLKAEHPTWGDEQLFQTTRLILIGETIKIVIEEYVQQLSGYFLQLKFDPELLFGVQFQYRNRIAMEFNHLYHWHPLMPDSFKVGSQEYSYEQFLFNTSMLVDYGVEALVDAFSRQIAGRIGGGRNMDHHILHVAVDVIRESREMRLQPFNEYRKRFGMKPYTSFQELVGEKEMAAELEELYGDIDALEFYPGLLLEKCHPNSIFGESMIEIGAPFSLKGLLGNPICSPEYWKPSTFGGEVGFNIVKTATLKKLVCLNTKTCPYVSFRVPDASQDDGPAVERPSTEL
SMILES,pIC50 [1],pIC50 [2],Ratio IC50 (Homo sapiens),pIC50 (MCF7),pIC50 (B16-F10),pIC50 (A549),pIC50 (HeLa),pIC50 (HEK-293T)
Cc1ccc(-n2nc(COC(=O)COc3cc(O)c4c(=O)cc(-c5ccccc5)oc4c3)cc2-c2cccc(Cl)c2)cc1,4.30,5.32,10.3,4.66,5.41,5.09,4.59,3.79
O=C(COc1cc(O)c2c(=O)cc(-c3ccccc3)oc2c1)OCc1cc(-c2cccc([N+](=O)[O-])c2)n(-c2ccccc2)n1,4.47,5.23,5.68,4.90,4.66,< 4.00,4.51,3.46
O=C(COc1cc(O)c2c(=O)cc(-c3ccccc3)oc2c1)OCc1cc(-c2cccc(F)c2)n(-c2ccccc2)n1,4.36,5.45,12.2,5.04,4.96,4.40,5.55,3.70
O=C(COc1cc(O)c2c(=O)cc(-c3ccccc3)oc2c1)OCc1cc(-c2ccc([N+](=O)[O-])cc2)n(-c2ccccc2)n1,4.38,5.78,25.3,4.65,4.81,4.77,5.69,3.72
O=C(COc1cc(O)c2c(=O)cc(-c3ccccc3)oc2c1)OCc1cc(-c2ccc(C(F)(F)F)cc2)n(-c2ccccc2)n1,4.48,5.36,7.61,4.96,5.01,5.10,5.18,3.79
Cc1cccc(-c2cc(COC(=O)COc3cc(O)c4c(=O)cc(-c5ccccc5)oc4c3)nn2-c2ccc(Cl)cc2)c1,4.56,5.75,15.6,4.63,5.31,4.49,5.39,3.79
O=C(COc1cc(O)c2c(=O)cc(-c3ccccc3)oc2c1)OCc1cc(-c2ccc(Cl)c(Cl)c2)n(-c2ccc(Cl)cc2)n1,4.48,5.07,3.86,4.92,5.22,5.44,5.33,3.57
O=C(COc1cc(O)c2c(=O)cc(-c3ccccc3)oc2c1)OCc1cc(-c2cccc(Cl)c2)n(-c2ccccc2)n1,4.35,5.35,10.1,4.48,5.10,5.33,5.76,3.73
Cc1cccc(-c2cc(COC(=O)COc3cc(O)c4c(=O)cc(-c5ccccc5)oc4c3)nn2-c2ccccc2)c1,4.41,5.87,28.7,4.97,5.55,< 4.00,5.71,3.50
Cc1ccc(-n2nc(COC(=O)COc3cc(O)c4c(=O)cc(-c5ccccc5)oc4c3)cc2-c2ccc(Cl)cc2)cc1,< 4.30,5.67,> 23,< 4.00,4.68,5.43,5.57,3.52
O=c1cc(-c2ccccc2)oc2cc(O)cc(O)c12 [CHRYSIN],,,,4.59,4.76,4.32,4.60,3.50
Cc1ccc(-c2cc(C(F)(F)F)nn2-c2ccc(S(N)(=O)=O)cc2)cc1 [CELECOXIB],,,,4.57,4.72,4.79,4.80,3.65

# Now those with a higher pIC50 (MCF7), led by results:
pIC50 [1],pIC50 [2],Ratio IC50 (Homo sapiens),pIC50 (MCF7),pIC50 (B16-F10),pIC50 (A549),pIC50 (HeLa),SMILES,pIC50 (HEK-293T)
4.39,5.84,28.4,5.10,4.75,5.33,4.91,Cc1ccc(-c2cc(COC(=O)COc3cc(O)c4c(=O)cc(-c5ccccc5)oc4c3)nn2-c2ccc(Cl)cc2)cc1,3.65
4.43,6.37,87.3,5.40,5.24,5.36,< 4.00,O=C(COc1cc(O)c2c(=O)cc(-c3ccccc3)oc2c1)OCc1cc(-c2cccc(Cl)c2)n(-c2ccc(Cl)cc2)n1,3.57
< 4.30,5.17,> 7,5.48,5.19,5.26,5.20,O=C(COc1cc(O)c2c(=O)cc(-c3ccccc3)oc2c1)OCc1cc(-c2ccc(Cl)c(Cl)c2)n(-c2ccccc2)n1,3.63
4.48,5.66,13.1,5.46,5.80,5.49,5.62,O=C(COc1cc(O)c2c(=O)cc(-c3ccccc3)oc2c1)OCc1cc(-c2ccccc2)n(-c2ccccc2)n1,3.76
4.53,5.30,5.92,5.21,5.13,5.29,5.36,Cc1ccc(-n2nc(COC(=O)COc3cc(O)c4c(=O)cc(-c5ccccc5)oc4c3)cc2-c2ccc(C(F)(F)F)cc2)cc1,3.67
4.39,5.32,8.58,5.10,5.19,5.18,5.36,O=C(COc1cc(O)c2c(=O)cc(-c3ccccc3)oc2c1)OCc1cc(-c2cccc(C(F)(F)F)c2)n(-c2ccccc2)n1,3.57
4.40,5.97,36.5,5.53,4.49,4.64,4.61,Cc1ccc(-n2nc(COC(=O)COc3cc(O)c4c(=O)cc(-c5ccccc5)oc4c3)cc2-c2ccc(Br)cc2)cc1,3.56
4.35,6.03,48.4,5.27,5.59,5.35,5.32,Cc1ccc(-c2cc(COC(=O)COc3cc(O)c4c(=O)cc(-c5ccccc5)oc4c3)nn2-c2ccccc2)cc1,3.50

# Source: ChEMBL document CHEMBL4229460, “Design and biological evaluation of novel hybrids of 1, 5-diarylpyrazole and Chrysin for selective COX-2 inhibition” (Bioorg Med Chem, 2018)
